# Active and inactive are the calls of the source. The rule behind the calls is not given here.
# Columns and labels:
# [1] = biological target: Cyclin-dependent kinase 1 (Homo sapiens) (UniProt P06493); assay: Inhibition of CDK1 phosphorylation at Thr-161 residue in human MCF7 cells at 75 nM after 48 hrs by Western blot analysis relative to control; assay type: cell-based
# In short: (§1)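 Western blot of MCF-7 lysates after treatment across a concentration series. Probes were CDK1, pCDK1 (Thr 161) and cleaved caspase 3 (17 kDa). Bands were quantified by densitometry as fold change versus untreated control, with at least three repeats.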
# [2] = Binding affinity to DNA (unknown origin) assessed as occurrence of hypochromism after 1 hr by UV-Vis spectrophotometric analysis
# In short: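 UV absorption of DNA near 260 nm, recorded with and without increasing compound concentrations; hypochromism was taken as the binding read-out.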
# [3] = tested on: HEK-293T; assay: (§2) Cytotoxicity against HEK293T cells assessed as cells growth inhibition after 48 hrs by MTT assay; assay type: functional, cell-based; settings: Homo sapiens
# In short: (§3)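 MTT colorimetric assay. HEK-293T (kidney line) and VERO cells were tested, and the IC50 was taken as the concentration giving 50% growth inhibition.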
# [4] = as §2; assay type: functional, cell-based; settings: Homo sapiens, HEK-293T; in short: as §3
# [5] = Cytotoxicity against African green monkey Vero cells assessed as reduction in colony formation after 48 hrs by crystal violet-staining based assay; assay type: toxicity, cell-based; settings: chlorocebus sabaeus
# [6] = tested on: MCF7; assay: Induction of apoptosis in human MCF7 cells assessed as increase in BAX expression at 75 nM after 48 hrs by Western blot analysis relative to control; assay type: functional
# [7] = Cytotoxicity against human MDA-MB-231 cells assessed as reduction in cell viability after 48 hrs by MTT assay; assay type: functional, cell-based; settings: MDA-MB-231, 48 h
# [8] = tested on: MCF7; assay: Cytotoxicity against human MCF7 cells assessed as cells growth inhibition after 48 hrs by MTT assay; assay type: functional, cell-based
# [9] = tested on: HEK-293T; assay: (§4) Cytotoxicity against HEK293T cells assessed as reduction in colony formation after 48 hrs by crystal violet-staining based assay; assay type: functional; settings: Homo sapiens
# [10] = as §4; assay type: functional; settings: Homo sapiens, HEK-293T, read-out: LC50 (the source's name)
# [11] = tested on: MCF7; assay: Induction of apoptosis in human MCF7 cells assessed as decrease in BCL-XL expression at 50 nM after 48 hrs by Western blot analysis relative to control; assay type: functional
# [12] = tested on: MCF7; assay: Inhibition of alpha tubulin in human MCF7 cells assessed as formation of abnormal mitotic spindle at 50 to 75 uM by FITC/propidium iodide-staining based assay; assay type: cell-based
# In short: (§5)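 MCF-7 cells were immunostained for α-tubulin with FITC and counterstained with propidium iodide for nuclei. Merged images were inspected for assembly distortion and abnormal mitotic spindles.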
# [13] = biological target: Cyclin-dependent kinase 1 (Homo sapiens) (UniProt P06493); assay: Inhibition of CDK1 phosphorylation at Thr-161 residue in human MCF7 cells at 50 nM after 48 hrs by Western blot analysis relative to control; assay type: cell-based; in short: as §1
# [14] = tested on: MCF7; assay: Induction of apoptosis in human MCF7 cells assessed as decrease in BCL-XL expression at 75 nM after 48 hrs by Western blot analysis relative to control; assay type: functional
# [15] = tested on: MCF7; assay: Inhibition of alpha tubulin in human MCF7 cells assessed as distortion in tubulin assembly at 50 to 75 uM by FITC/propidium iodide-staining based assay; assay type: cell-based; in short: as §5
# [16] = tested on: MCF7; assay: Induction of apoptosis in human MCF7 cells assessed as nuclear fragmentation up to 75 nM after 48 hrs by DAPI-nuclear staining based fluorescent microscopic analysis relative to control; assay type: functional, cell-based
# In short: (§6)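 MCF-7 cells exposed to increasing compound concentrations for 48 h before DAPI was added. Nuclei were scored for chromatin condensation and fragmentation, counted as apoptotic nuclei versus untreated cells.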
# [17] = Downregulation of p21 expression in human MCF7 cells at 50 nM after 48 hrs by Western blot analysis relative to control; assay type: functional, cell-based
# [18] = tested on: MCF7; assay: Induction of apoptosis in human MCF7 cells assessed as increase in apoptotic nuclei at 75 nM after 48 hrs by DAPI-nuclear staining based fluorescent microscopic analysis relative to control; assay type: functional; in short: as §6
# [19] = tested on: MCF7; assay: Induction of apoptosis in human MCF7 cells assessed as 19 kDa caspase-3 expression level at 75 nM after 48 hrs by Western blot analysis relative to control; assay type: functional
# [20] = tested on: MCF7; assay: Induction of apoptosis in human MCF7 cells assessed as increase in BAX expression at 50 nM after 48 hrs by Western blot analysis relative to control; assay type: functional
# [21] = tested on: MCF7; assay: Cytotoxicity against human MCF7 cells assessed as reduction in colony formation after 48 hrs by crystal violet-staining based assay; assay type: functional, cell-based
# [22] = tested on: MCF7; assay: Induction of apoptosis in human MCF7 cells assessed as increase in caspase-3 expression at 50 to 75 nM after 48 hrs by TRITC/DAPI-staining based fluorescent microscopic analysis; assay type: functional, cell-based
# In short: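 Caspase 3 immunocytochemistry in MCF-7 cells after increasing compound concentrations. Signal was expressed as densitometric fold change versus untreated control, with at least three repeats.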
# [23] = Downregulation of CDK1 expression in human MCF7 cells at 50 nM after 48 hrs by Western blot analysis relative to control; assay type: functional, cell-based; in short: as §1
# [24] = Cytotoxicity against human MDA-MB-468 cells assessed as reduction in cell viability after 48 hrs by MTT assay; assay type: functional, cell-based; settings: MDA-MB-468, 48 h
# [25] = Cell cycle arrest in human MCF7 cells assessed as accumulation at G2/M phase at 50 nM after 48 hrs by propidium iodide-staining based FACS analysis (reference value: 41 +/- 2.8 %); assay type: functional
# [26] = tested on: MCF7; assay: Inhibition of topoisomerase in human MCF7 cell nuclear lysates assessed as reduction in relaxation of supercoiled plasmid DNA NFkB substrate at 10 to 75 nM after 30 mins by ethidium bromide-staining based agarose gel electrophoresis
# In short: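 Ex vivo topoisomerase assay using MCF-7 nuclear lysate with NFkB plasmid as substrate. Compound ranged from 10 nM to 75 nM, with lanes for plasmid alone and untreated lysate, and an etoposide lane at 45 µM.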
# [27] = Downregulation of CDK1 expression in human MCF7 cells at 75 nM after 48 hrs by Western blot analysis relative to control; assay type: functional, cell-based; in short: as §1
# [28] = Cell cycle arrest in human MCF7 cells assessed as accumulation at subG1 phase at 100 nM after 48 hrs by propidium iodide-staining based FACS analysis (reference value: 0.8 +/- 0.1 %); assay type: functional
# [29] = tested on: MCF7; assay: Induction of apoptosis in human MCF7 cells assessed as increase in 17 kDa caspase-3 expression at 75 nM after 48 hrs by Western blot analysis relative to control; assay type: functional; in short: as §1
# [30] = Downregulation of p21 expression in human MCF7 cells at 75 nM after 48 hrs by Western blot analysis relative to control; assay type: functional, cell-based
# [31] = tested on: MCF7; assay: Induction of apoptosis in human MCF7 cells assessed as increase in 17 kDa caspase-3 expression at 50 nM after 48 hrs by Western blot analysis relative to control; assay type: functional; in short: as §1
# [32] = tested on: MCF7; assay: Antiinvasive activity in human MCF7 cells assessed as reduction in number of invaded colonies at 25 to 75 nM after 48 hrs by crystal violet-staining based colony counting; assay type: functional, cell-based
# In short: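 Matrigel invasion assay in MCF-7 cells exposed to rising compound concentrations; read-out is the number of invaded colonies versus an untreated control.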
# [33] = Inhibition of tubulin polymerization in human MCF7 cells assessed as suppression of protein assembly after 15 mins by spectrophotometric analysis; assay type: cell-based
# [34] = biological target: DNA topoisomerase 2-alpha (Homo sapiens) (UniProt P11388); assay: Inhibition of human Topo2alpha-mediated kDNA decatenation at 100 uM after 30 mins by SDS-based agarose gel electrophoresis
# [35] = biological target: DNA topoisomerase 2-alpha (Homo sapiens) (UniProt P11388); assay: Poison activity at human Topo2alpha using pUC19 as substrate assessed as DNA cleavage-complex formation at 100 uM measured after 20 mins by ethidium bromide staining based SDS-agarose gel electrophoresis
# [36] = Downregulation of p53 expression in human MCF7 cells at 50 nM after 48 hrs by Western blot analysis relative to control; assay type: functional, cell-based
# [37] = tested on: MCF7; assay: Induction of apoptosis in human MCF7 cells assessed as chromatin condensation up to 75 nM after 48 hrs by DAPI-nuclear staining based fluorescent microscopic analysis relative to control; assay type: functional, cell-based; in short: as §6
# [38] = Downregulation of p53 expression in human MCF7 cells at 75 nM after 48 hrs by Western blot analysis relative to control; assay type: functional, cell-based
# [39] = tested on: MCF7; assay: Induction of apoptosis in human MCF7 cells assessed as 19 kDa caspase-3 expression level at 50 nM after 48 hrs by Western blot analysis relative to control; assay type: functional
# [40] = Cytotoxicity against African green monkey Vero cells assessed as cells growth inhibition after 48 hrs by MTT assay; assay type: toxicity, cell-based, Chlorocebus sabaeus; in short: as §3
# Sequence of DNA topoisomerase 2-alpha (Homo sapiens) (P11388 whole entry): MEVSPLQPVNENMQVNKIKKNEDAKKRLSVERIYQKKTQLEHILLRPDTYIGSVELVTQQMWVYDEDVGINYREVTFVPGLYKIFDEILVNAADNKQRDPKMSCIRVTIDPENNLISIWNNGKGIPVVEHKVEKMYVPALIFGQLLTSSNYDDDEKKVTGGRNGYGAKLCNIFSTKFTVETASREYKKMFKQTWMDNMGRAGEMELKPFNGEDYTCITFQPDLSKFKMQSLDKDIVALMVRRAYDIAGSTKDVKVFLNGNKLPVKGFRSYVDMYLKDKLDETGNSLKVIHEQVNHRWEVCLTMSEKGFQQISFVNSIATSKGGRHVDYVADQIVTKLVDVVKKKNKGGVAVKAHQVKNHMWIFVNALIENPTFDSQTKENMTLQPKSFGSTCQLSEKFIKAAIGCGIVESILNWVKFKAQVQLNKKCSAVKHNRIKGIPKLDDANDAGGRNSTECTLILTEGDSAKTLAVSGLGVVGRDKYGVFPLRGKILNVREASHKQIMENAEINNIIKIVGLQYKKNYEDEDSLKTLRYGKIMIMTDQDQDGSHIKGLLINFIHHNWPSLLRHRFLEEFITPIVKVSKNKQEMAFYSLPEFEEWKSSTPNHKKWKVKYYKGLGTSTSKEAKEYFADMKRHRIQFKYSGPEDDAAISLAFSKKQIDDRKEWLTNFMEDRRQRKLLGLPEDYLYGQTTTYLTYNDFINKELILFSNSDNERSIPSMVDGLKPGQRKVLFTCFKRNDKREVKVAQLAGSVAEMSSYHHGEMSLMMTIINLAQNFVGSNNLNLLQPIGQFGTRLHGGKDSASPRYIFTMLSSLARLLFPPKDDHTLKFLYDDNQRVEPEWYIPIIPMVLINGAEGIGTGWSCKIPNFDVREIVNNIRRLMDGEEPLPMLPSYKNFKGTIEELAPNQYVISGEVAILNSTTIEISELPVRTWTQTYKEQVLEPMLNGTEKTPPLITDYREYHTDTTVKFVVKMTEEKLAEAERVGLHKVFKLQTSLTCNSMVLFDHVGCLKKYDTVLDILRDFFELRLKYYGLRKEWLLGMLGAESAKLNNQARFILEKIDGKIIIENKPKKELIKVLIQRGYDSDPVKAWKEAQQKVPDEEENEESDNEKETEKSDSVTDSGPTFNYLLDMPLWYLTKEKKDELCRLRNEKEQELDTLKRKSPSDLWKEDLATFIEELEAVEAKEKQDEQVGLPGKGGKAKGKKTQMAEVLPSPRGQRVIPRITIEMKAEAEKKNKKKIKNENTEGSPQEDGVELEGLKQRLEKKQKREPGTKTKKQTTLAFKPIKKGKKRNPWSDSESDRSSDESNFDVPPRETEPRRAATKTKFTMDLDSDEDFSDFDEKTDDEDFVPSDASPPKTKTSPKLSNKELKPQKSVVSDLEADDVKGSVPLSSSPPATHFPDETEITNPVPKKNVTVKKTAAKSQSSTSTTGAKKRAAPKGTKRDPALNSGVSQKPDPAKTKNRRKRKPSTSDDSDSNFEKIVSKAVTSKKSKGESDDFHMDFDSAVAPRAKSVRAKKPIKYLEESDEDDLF
# Sequence of Cyclin-dependent kinase 1 (Homo sapiens) (P06493 whole entry, looked up): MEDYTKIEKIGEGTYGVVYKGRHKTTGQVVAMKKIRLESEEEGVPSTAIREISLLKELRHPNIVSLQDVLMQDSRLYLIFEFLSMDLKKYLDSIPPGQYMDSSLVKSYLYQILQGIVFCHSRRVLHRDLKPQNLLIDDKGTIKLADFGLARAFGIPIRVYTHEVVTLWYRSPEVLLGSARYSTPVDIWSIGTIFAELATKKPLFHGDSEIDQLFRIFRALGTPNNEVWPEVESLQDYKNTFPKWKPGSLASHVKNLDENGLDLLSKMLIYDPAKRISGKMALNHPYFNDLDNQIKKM
smiles,measurement,setting,value
COc1ccc(/C=C2\N=C3C=CC=CN3C2=O)cc1,fold change (FC),[1],2
same,Kb,[2],2e+06 M⁻¹
same,growth inhibition (GI),[3],Dose-dependent effect
same,IC50,[4],60 nM
same,CC50 at 48 h,"[5]; Vero cells, read-out: LC50",1500 nM
same,Activity,"[5]; vero, 48 h",Dose-dependent effect
same,fold change (FC),[6],2
same,IC50,[7],64 nM
same,growth inhibition (GI),[8],Dose-dependent effect
same,Activity,[9],Dose-dependent effect
same,CC50,[10],60 nM
same,fold change (FC),[11],0.9
same,inhibition,[12],Active
same,fold change (FC),[13],1.2
same,fold change (FC),[14],0.2
same,inhibition,[15],Active
same,Activity,[16],Active
same,fold change (FC),[17],1.4
same,fold change (FC),[18],>6
same,fold change (FC),[19],1.6
same,fold change (FC),[20],1.2
same,Activity,[21],Dose-dependent effect
same,Activity,[22],Dose-dependent effect
same,fold change (FC),[23],0.9
same,IC50,[24],60 nM
same,Activity,[25],80.1%
same,inhibition,[26],Active
same,fold change (FC),[27],0.2
same,Activity,[28],20.2%
same,fold change (FC),[29],2
same,fold change (FC),[30],2.5
same,fold change (FC),[31],1.6
same,Activity,[32],Active
same,IC50,[33],54 nM
same,inhibition,[34],Active
same,Activity,[35],Active
same,fold change (FC),[36],1.4
same,Activity,[37],Active
same,fold change (FC),[38],2.5
same,fold change (FC),[39],1.4
same,IC50 at 48 h,"[40]; African green monkey (Chlorocebus sabaeus), Vero cells",1500 nM
same,growth inhibition (GI),"[40]; chlorocebus sabaeus, vero, 48 h",Dose-dependent effect

# Reference: ChEMBL document CHEMBL3864174, “Scaffold-Hopping of Aurones: 2-Arylideneimidazo[1,2-a]pyridinones as Topoisomerase IIα-Inhibiting Anticancer Agents” (ACS Med Chem Lett, 2016)
